# MsrA inh – inhibits bovine methionine sulfoxide reductase A; hit rate 0.75% among 360,000; purified bovine MsrA, absorbance read-out; inhibition, % at 15.5 µM;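 also: 0% = vehicle wells with enzyme and 100% = reference inhibitor wells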
# procasp3 activ – activators of human procaspase-3 | recombinant procaspase-3 D3A, Ac-DEVD-pNA absorbance 405 nm | AID 463141 | P42574 | activation, % at 8.5 µM | hit rate 0.11% among 330,000;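 active = activation above the mean of all tested compounds plus 3 SD, cut at about 21% in these data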;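 also: 0% = DMSO alone and 100% = DMSO wells spiked with extra 5 µM PC-3 D3A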
# Target sequence (P42574 whole entry D9A/D28A/D175A): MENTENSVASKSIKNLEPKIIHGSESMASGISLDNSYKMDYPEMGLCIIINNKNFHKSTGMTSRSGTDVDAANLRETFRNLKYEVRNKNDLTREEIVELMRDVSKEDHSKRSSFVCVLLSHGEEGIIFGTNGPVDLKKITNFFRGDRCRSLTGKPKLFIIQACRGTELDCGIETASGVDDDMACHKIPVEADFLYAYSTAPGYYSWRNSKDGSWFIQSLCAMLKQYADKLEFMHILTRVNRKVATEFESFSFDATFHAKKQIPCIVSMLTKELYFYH
#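 Compound: 8.5 µM single point, 0.8% DMSO / Material: Autoprocessing-dead procaspase-3 D3A mutant enzyme / Timing: 1 h preincubation plus 2 h reaction at 25 °C / Medium: Zinc-free HEPES/NaCl buffer with 0.01% Triton X-100 at pH 7.4 / Technique: 405 nm absorbance of p-nitroaniline, reads at 0 and 120 min / Repeats: one well per compound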
# procasp7 counter – counter-screen for procaspase-3 activators: activators of human procaspase-7; recombinant procaspase-7, Ac-DEVD-pNA absorbance 405 nm; D23A/D198A/D206A triple mutant, cannot self-cleave; scale: DMSO 0, 5 µM enzyme 100; activation, % at 8.5 µM; hit rate 0.093% among 330,000; AID 463210;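 active = percent activation above the screen-wide mean plus 3 SD, cut at about 25% in these data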
# Target sequence (P55210 whole entry D23A/D198A/D206A): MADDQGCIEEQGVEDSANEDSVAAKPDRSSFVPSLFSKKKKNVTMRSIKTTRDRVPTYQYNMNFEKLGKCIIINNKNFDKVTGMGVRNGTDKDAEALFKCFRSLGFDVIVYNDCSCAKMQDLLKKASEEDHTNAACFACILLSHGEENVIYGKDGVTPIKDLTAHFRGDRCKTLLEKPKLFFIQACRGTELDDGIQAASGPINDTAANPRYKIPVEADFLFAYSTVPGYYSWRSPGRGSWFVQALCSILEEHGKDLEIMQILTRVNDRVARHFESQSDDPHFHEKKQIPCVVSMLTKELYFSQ
#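 Material: Procaspase-7 triple mutant (PC-7 D3A) | Quantity: 2 µM procaspase-7 mutant as dispensed | Reagent: DEVD-pNA substrate | Times: 1 h preincubation, 2 h reaction | Technique: 405 nm absorbance of p-nitroaniline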
# bovine MsrA act – bovine methionine sulfoxide reductase A activation; purified bovine MsrA, absorbance read-out; activation, % at 10.6 µM; hit rate 0.3% among 360,000; in the data active = activation above about 7.5%;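 also: 0% = vehicle and 100% = reference activator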
# MsrA inh confirm – confirmation of bovine MsrA inhibitors; shares compounds with MsrA inh; inhibition, % at 15.5 µM; purified bovine MsrA, absorbance read-out; hit rate 41% among 2,300;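 also: coupled to thioredoxin reductase with NADPH and selenocystamine and DMSO as substrate; 0% = vehicle only and 100% = full effect of reference inhibitor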
# Active calls of the source: *; x = no result given. Sampled rows, rich in hits. Any-hit rate of the full collection: about 1.2%. Rule as the data show it, unless noted: active = inhibition above about 4.5%; inactive = the rest.
SMILES,MsrA inh,procasp3 activ,procasp7 counter,bovine MsrA act,MsrA inh confirm
Cc1ccc(/C=N/n2c(C3CCCCC3)n[nH]c2=S)cc1,7.8*,-3,-1,0,4
O=C(c1ccccc1)c1ccc(O)cc1O,5.6*,-5,-6,-6,3
Nc1cc2ccccc2cc1NS(=O)(=O)N1CCCCC1,-1,x,x,x,x
COc1cccc(/C=N/NC(=O)c2cccc(N3CCCC3=O)c2)c1,-1,7,-4,-3,x
O=[N+]([O-])c1cc(/C=N/n2c(-c3cccnc3)n[nH]c2=S)ccc1Cl,12*,-4,-9,-1,6.8*
COCCNC(=S)N(CCO)Cc1cc2cc3c(cc2[nH]c1=O)OCO3,5.1*,8,14,-7,5.1*
C(=C\c1ccco1)/c1nc2ccccc2[nH]1,5.6*,-3,-17,-3,4.9*
Cc1ccc(/C=C2\C(=N)N3N=C(CC(=O)N4CCOCC4)SC3=NC2=O)o1,5.2*,-1,2,-4,4
N#C/C(C(=O)N1CCCCC1)=C1\Nc2ccccc2S1,8.2*,-8,1,-8,5.0*
O=C(NCc1ccccc1)[C@@H]1CCCN1C(=O)[C@H]1CCCN1C(=O)c1ccccc1F,0,x,x,x,x
COc1ccccc1CCn1cnc(-c2ccc(F)cc2F)c1CC(C)C,0,x,x,x,x
COC(=O)[C@]12C[C@H](CC(=O)N3CCSCC3)C(=O)N(CCC3=CCCCC3)C1=C[C@H](C(C)(C)C)O[C@@H]2C,-1,x,x,x,x
C[n+]1ccccc1/C=C/c1ccc(F)c(F)c1,4,-13,-7,-2,x
CCCN1CCCCC(NC(C)=O)C1=O (stereo not given),3,x,x,x,x
CC(=O)C1=CCN(C)CC1,-1,x,x,x,x
COC(=O)C1=C(C)N(C)C(=NCc2ccccc2C(F)(F)F)NC1c1ccc(F)cc1 (stereo not given),0,x,x,x,x
CC(C)C(O)(c1ccccc1)C(CN1CCOCC1)c1ccccc1 (stereo not given),0,x,x,-7,x
Cc1ccc(NC(=O)NNC(=O)CSC2CCc3ccccc32)c(C)c1 (stereo not given),1,x,x,x,x
C[C@H](CO)N1C[C@H](C)[C@H](CN(C)C(=O)Nc2cccc3ccccc23)Oc2ncc(Br)cc2C1=O,2,x,x,x,x
CS(=O)(=O)c1ccc2nc(NC(=O)c3ccc(=O)[nH]c3)sc2c1,6.3*,5,8,-19,6.0*
Cc1ccc2nc(-c3ccc(NC(=O)CSCC(=O)O)cc3)sc2c1,4,-2,2,-6,x
Cc1ccc(C2=N/C(=C/N3CCOCC3)C(=O)O2)cc1,6.5*,5,-3,-5,7.6*
Nc1nnc(CC(=O)N/N=C/c2ccc(-c3cccc(C(=O)O)c3)o2)s1,5.2*,-8,5,-7,4.9*
CC(=O)N1c2ccccc2NC2=C(C(=O)CCC2)C1c1ccc(F)cc1 (stereo not given),3,-3,6,-2,x
CCS(=O)(=O)Nc1ccc(C2=NN(C(=O)c3ccco3)C(c3ccco3)C2)cc1 (stereo not given),5.1*,1,-2,0,3
SMILES,MsrA inh,procasp3 activ,procasp7 counter,bovine MsrA act,MsrA inh confirm
C=CC[C@H](CC(=O)N(CCO)Cc1ccccc1)C(=O)N[C@H](C)COC(=O)[C@@H](CC=C)Cc1ccc(F)cc1,0,1,-2,-3,x
COC(=O)C1=C(C)N(C)C(=NCc2ccccc2)NC1c1ccc(F)cc1 (stereo not given),-1,x,x,x,x
CCC(C)Oc1ccc(/C=C/c2[nH]c(=O)[nH]c(=O)c2[N+](=O)[O-])cc1OC (stereo not given),7.6*,-3,9,-3,4.6*
CN(C)c1ccc(/C=C(/NC(=O)c2ccccc2)C(=O)N2CCCC2)cc1,5.4*,-3,-1,-4,3
CCC(=O)/C=C1/Sc2ccccc2N1CC,8.2*,-21,-25,-9,4
COc1ccc(C(=O)/C=C/c2ccc(O)cc2)cc1,5.0*,-4,-26,-2,4
CC(=O)OC[C@H]1O[C@H](C#Cc2ccc(C(C)(C)C)cc2)C=C[C@H]1OC(=O)Nc1ccccc1,1,x,x,x,x
CCN(c1ccc(C)cc1)S(=O)(=O)c1nnc(NC(=O)c2ccco2)s1,4,2,1,-2,x
COC(=O)[C@]12C[C@H](CC(=O)N3CCN(C(=O)C4CC4)CC3)C(=O)N(Cc3ccccc3)C1=C[C@H](C1CCCC1)O[C@@H]2C,0,x,x,x,x
CCOC(=O)C1CCN(CC(=O)c2ccc(O)c(C)c2O)CC1,4.7*,-2,14,-9,4
CCCCCCCCN1C(=O)[C@@H](CC(=O)NCC2CCCCC2)C[C@@]2(C(=O)OC)C1=C[C@H](C(C)(C)C)O[C@@H]2C,0,x,x,x,x
NC(=O)c1cc(S(=O)(=O)N2CCN(c3ccc([N+](=O)[O-])cc3)CC2)cs1,7.8*,-23,-29,-2,4.8*
O=C(N/N=C/c1sc(N2CCOCC2)nc1-c1ccccc1)c1ccccc1O,6.5*,7,-11,-6,5.1*
COc1cccc(CNC(=O)[C@H]2CCCN2C(=O)[C@H]2CCCN2C(=O)c2cccc(OC)c2)c1,0,x,x,x,x
COC(=O)c1ccccc1NC(=O)c1cnc2sccn2c1=O,1,3,-3,-2,x
COC(=O)N/N=C/c1ccc(-c2cccc(Cl)c2)o1,6.4*,7,-1,-2,5.1*
C=C(C)CNC(=S)N/N=C/c1ccc(N2CCOCC2)cc1,6.1*,7,8,-6,5.1*
CCOC(=O)C1CCCN(C(=O)c2cnn3c(C(F)(F)F)cc(-c4ccccc4)nc23)C1 (stereo not given),5.3*,4,4,-2,3
O=C(Nc1cccc(C(=O)O)c1)/C(=C\C=C\c1ccccc1)NC(=O)c1ccccc1,8.4*,-3,-6,-5,5.5*
O=C(Nc1nccs1)c1cnc2sccn2c1=O,5.8*,x,x,-10,5.7*
O=C(NCc1ccccc1)[C@H]1CCCN1C(=O)[C@H]1CCCN1C(=O)c1ccc(F)cc1F,0,x,x,x,x
O=C(NCc1ccccc1)/C(=C\c1ccc(O)cc1)NC(=O)c1ccco1,4.8*,3,2,-5,1
COc1cc(/C=N/NC(=O)c2ccc(C)nc2)cc([N+](=O)[O-])c1O,5.3*,-2,-5,-9,4
CCOC(=O)c1sc(N)c(C(=O)OCC)c1C,1,-11,-15,-3,x
CC(C)(C)c1ccc(S(=O)(=O)NCC2CCN(C(=O)C(=O)c3cccs3)CC2)cc1,0,x,x,x,x
SMILES,MsrA inh,procasp3 activ,procasp7 counter,bovine MsrA act,MsrA inh confirm
N#Cc1c(-n2cccc2/C=N/O)sc2c1CCCC2,16*,2,-4,-2,14*
CCOC(=O)C1=CCN(S(=O)(=O)c2ccc(Cl)cc2)C1c1cccc(Br)c1 (stereo not given),0,x,x,x,x
O=C(N/N=C/c1sc(N2CCOCC2)nc1-c1ccccc1)c1ccccc1F,x,3,-5,x,x
CCc1ccc(-n2c(O)cnc2Nc2nc(C)cc(C)n2)cc1,9.5*,-6,4,-8,7.0*
Nc1ccc(C(=O)CC(=O)Nc2ccc(Cl)cc2)cc1,5.0*,-1,-5,0,1
NS(=O)(=O)c1ccc(N/N=C/c2ccc[nH]2)c([N+](=O)[O-])c1,5.1*,-4,-10,-10,5.5*
CCN(CC)c1ccc(/C=N/NC(=O)Cc2nnc(NC(=O)Nc3ccccc3)s2)cc1,5.5*,-3,4,-8,4

# Screening data as filed in PubChem.
